According to ChEMBL document CHEMBL5032502, “Syntheses, Biological Evaluations, and Mechanistic Studies of Benzo[c][1,2,5]oxadiazole Derivatives as Potent PD-L1 Inhibitors with In Vivo Antitumor Activity” (J Med Chem, 2021):
Calls of active or inactive are those of the source. The calls are words filed in the database; no cut-off is given here.

target: Programmed cell death protein 1/Programmed cell death 1 ligand 1 (Homo sapiens, UniProt Q9NZQ7); assay: Inhibition of human PD-1/PD-L1 interaction assessed as blockade activity incubated for 15 mins by HTRF assay; format: protein-complex assay; settings: not given
Procedure, shortened: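 Tag1-PD-L1 and Tag2-PD-1 proteins preincubated with compound (0.1 nM to 10 μM, triplicate) 15 min at room temperature, then anti-Tag1-Eu³⁺/anti-Tag2-XL665 added for 2 h at room temperature. Excitation 337 nm, emission 665 and […]. Signal taken as 665/615 ratio ×10 000; IC50 fitted from inhibition rates.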

Chain of Programmed cell death protein 1/Programmed cell death 1 ligand 1 (Q15116 whole entry): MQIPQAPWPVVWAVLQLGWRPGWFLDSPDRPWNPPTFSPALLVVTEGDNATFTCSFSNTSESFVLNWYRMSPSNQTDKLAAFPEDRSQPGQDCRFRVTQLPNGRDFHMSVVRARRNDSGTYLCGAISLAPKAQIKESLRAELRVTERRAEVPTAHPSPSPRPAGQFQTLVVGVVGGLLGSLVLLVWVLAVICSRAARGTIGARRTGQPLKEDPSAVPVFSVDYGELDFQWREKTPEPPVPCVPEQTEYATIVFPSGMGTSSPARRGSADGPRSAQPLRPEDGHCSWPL
Chain of Programmed cell death protein 1/Programmed cell death 1 ligand 1 (Q9NZQ7 whole entry): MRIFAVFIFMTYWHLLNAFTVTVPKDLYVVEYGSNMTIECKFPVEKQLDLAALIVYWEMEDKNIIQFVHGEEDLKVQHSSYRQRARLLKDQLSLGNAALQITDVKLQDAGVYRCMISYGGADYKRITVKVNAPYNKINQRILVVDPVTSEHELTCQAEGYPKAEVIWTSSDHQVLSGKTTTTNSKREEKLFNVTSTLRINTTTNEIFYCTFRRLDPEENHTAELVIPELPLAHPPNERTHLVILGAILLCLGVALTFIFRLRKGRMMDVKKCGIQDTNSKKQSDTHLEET

SMILES | IC50
O=C(O)[C@@H]1CCCCN1Cc1cc(Cl)c(OCc2cccc(-c3ccccc3)c2Br)cc1OCc1ccc2nonc2c1 | 13.3 nM
Cc1c(COc2cc(OCc3ccc4nonc4c3)c(CN[C@H](CO)C(=O)O)cc2Cl)cccc1-c1ccccc1 | 16.6 nM
NS(=O)(=O)CCNCc1cc(Cl)c(OCc2cccc(-c3ccccc3)c2Br)cc1OCc1ccc2nonc2c1 | 342 nM
O=C(O)[C@@H](CO)NCc1cc(Cl)c(OCc2cccc(-c3cccc(F)c3)c2Cl)cc1OCc1ccc2nonc2c1 | 6.5 nM
O=C(O)C1CN(Cc2cc(Cl)c(OCc3cccc(-c4ccccc4)c3Br)cc2OCc2ccc3nonc3c2)C1 | 52.3 nM
O=C1CC[C@@H](CNCc2cc(Cl)c(OCc3cccc(-c4ccccc4)c3Cl)cc2OCc2ccc3nonc3c2)N1 | 21.6 nM
Clc1cc(CNCCN2CCCCC2)c(OCc2ccc3nonc3c2)cc1OCc1cccc(-c2ccccc2)c1Cl | 291 nM
CN1CCN(Cc2cc(Cl)c(OCc3cccc(-c4ccccc4)c3Br)cc2OCc2ccc3nonc3c2)CC1 | 3590 nM
OC[C@@H](O)CNCc1cc(Cl)c(OCc2cccc(-c3ccccc3)c2Br)cc1OCc1ccc2nonc2c1 | 15.9 nM
Cc1c(COc2ccc(CN[C@H](CO)C(=O)O)c(OCc3ccc4nonc4c3)c2)cccc1-c1ccccc1 | 33.7 nM
OC1CCN(Cc2cc(Cl)c(OCc3cccc(-c4ccccc4)c3Br)cc2OCc2ccc3nonc3c2)CC1 | 1050 nM
OC1CCC(NCc2cc(Cl)c(OCc3cccc(-c4ccccc4)c3Br)cc2OCc2ccc3nonc3c2)CC1 (stereo unspecified) | 57.2 nM
CC(C)C[C@H](NCc1cc(Cl)c(OCc2cccc(-c3ccccc3)c2Cl)cc1OCc1ccc2nonc2c1)C(=O)N[C@H](CC(C)C)C(=O)O | 1580 nM
Cc1c(COc2ccc(CN[C@H](CO)C(=O)O)c(OCc3ccc4ccoc4c3)c2)cccc1-c1ccccc1 | 2340 nM
Cc1c(COc2ccc(CN[C@H](CO)C(=O)O)c(OCc3ccc4nsnc4c3)c2)cccc1-c1ccccc1 | 206 nM
O=C(O)[C@@H](CO)NCc1cc(Br)c(OCc2cccc(-c3ccccc3)c2Br)cc1OCc1ccc2nonc2c1 | 27.5 nM
O=C(O)[C@@H](CO)NCc1cc(Cl)c(OCc2cccc(-c3cccc(OCCO)c3)c2Cl)cc1OCc1ccc2nonc2c1 | 101 nM
CC(C)(C)OC[C@@H](NCc1cc(Cl)c(OCc2cccc(-c3ccccc3)c2Cl)cc1OCc1ccc2nonc2c1)C(=O)N[C@H](CO)C(=O)O | 393 nM
O=C(O)[C@@H](CO)NCc1cc(Cl)c(OCc2cccc(-c3cccc(F)c3F)c2Cl)cc1OCc1ccc2nonc2c1 | 162 nM

target: Programmed cell death protein 1 (Homo sapiens) (UniProt Q15116); assay: Binding affinity to human PD-1 assessed as dissociation constant by surface plasmon resonance analysis; settings: not given
Procedure, shortened: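 His-tagged human PD-L1 IgV or Fc-tagged human PD-1 IgV immobilized on a CM5 chip by amine coupling in 10 mM sodium acetate, pH 4.5. Compound serially diluted in PBS with 0.05% Tween 20 and 5% DMSO and flowed over the chip. KD fitted by instrument software, mean ± SEM of two to three independent experiments.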

Chain of Programmed cell death protein 1 (Homo sapiens) (Q15116 whole entry): as the sequence (Q15116 whole entry) above

SMILES | Activity
O=C(O)[C@@H](CO)NCc1cc(Cl)c(OCc2cccc(-c3ccccc3)c2Br)cc1OCc1ccc2nonc2c1 | inactive

system: Jurkat; assay: Cytotoxicity against human Jurkat cells expressing PD-1/NFAT/Luc assessed as inhibition of cell viability at 0.1 to 10 uM incubated for 24 hrs by CCK8 assay; format: functional, cell-based; settings: dose 0.1-10 µM
Procedure, shortened: (§1)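 PD-1⁺/NFAT-luc/Jurkat cells seeded at 20 000 per well, treated with compound in medium with 1% final DMSO for 24 h. CCK8 added for 4 h, then absorbance read.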

SMILES | Activity
O=C(O)[C@@H](CO)NCc1cc(Cl)c(OCc2cccc(-c3cccc(F)c3)c2Cl)cc1OCc1ccc2nonc2c1 | inactive
O=C(O)[C@@H](CO)NCc1cc(Cl)c(OCc2cccc(-c3ccccc3)c2Br)cc1OCc1ccc2nonc2c1 | inactive

system: CHO-K1; assay: Cytotoxicity against CHO-K1 cells expressing PD-L1/aAPC assessed as inhibition of cell viability at 0.1 to 10 uM incubated for 24 hrs by MTT assay; format: functional, cell-based; settings: Cricetulus griseus, dose 0.1-10 µM
Procedure, shortened: (§2)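 PD-L1⁺/aAPC/CHO-K1 cells (2000/well) or MC38 cells (5000/well) allowed to adhere for 12 h, then exposed to compound in medium with 1% final DMSO for 24 h. MTT added for 4 h, medium replaced with DMSO, absorbance read.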

SMILES | Activity
O=C(O)[C@@H](CO)NCc1cc(Cl)c(OCc2cccc(-c3cccc(F)c3)c2Cl)cc1OCc1ccc2nonc2c1 | inactive
O=C(O)[C@@H](CO)NCc1cc(Cl)c(OCc2cccc(-c3ccccc3)c2Br)cc1OCc1ccc2nonc2c1 | inactive

system: MC-38; assay: Cytotoxicity against mouse MC38 cells assessed as inhibition of cell viability at 0.1 to 10 uM incubated for 24 hrs by MTT assay; format: functional, cell-based; settings: dose 0.1-10 µM; procedure, shortened: as §2

SMILES | Activity
O=C(O)[C@@H](CO)NCc1cc(Cl)c(OCc2cccc(-c3cccc(F)c3)c2Cl)cc1OCc1ccc2nonc2c1 | inactive
O=C(O)[C@@H](CO)NCc1cc(Cl)c(OCc2cccc(-c3ccccc3)c2Br)cc1OCc1ccc2nonc2c1 | inactive

system: Jurkat; assay: Cytotoxicity against human Jurkat cells expressing PD-1/NFAT/Luc assessed as inhibition of cell viability at 10 uM incubated for 24 hrs by CCK8 assay; format: functional, cell-based; settings: not given; procedure, shortened: as §1

SMILES | Activity
COc1nc(OCc2cccc(-c3ccccc3)c2C)ccc1CNCCNC(C)=O | Active

system: CHO-K1; assay: Cytotoxicity against CHO-K1 cells expressing PD-L1/aAPC assessed as inhibition of cell viability at 10 uM incubated for 24 hrs by MTT assay; format: functional, cell-based; settings: Cricetulus griseus; procedure, shortened: as §2

SMILES | Activity
COc1nc(OCc2cccc(-c3ccccc3)c2C)ccc1CNCCNC(C)=O | Active

system: MC-38; assay: Cytotoxicity against mouse MC38 cells assessed as inhibition of cell viability at 10 uM incubated for 24 hrs by MTT assay; format: functional, cell-based; settings: not given; procedure, shortened: as §2

SMILES | Activity
COc1nc(OCc2cccc(-c3ccccc3)c2C)ccc1CNCCNC(C)=O | Active

system: not listed separately; assay: Half life in Sprague-Dawley rat at 2 mg/kg, iv measured upto 24 hrs by LC-MS analysis; format: ADME, organism-based; settings: in vivo
Procedure, shortened: (§3)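 Male animals fasted 12 h before dosing. Plasma levels measured by LC-MS, with the prodrug quantified as the parent acid. Mean ± SEM, n = 3.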

half-life | SMILES
4.04 h | O=C(O)[C@@H](CO)NCc1cc(Cl)c(OCc2cccc(-c3ccccc3)c2Br)cc1OCc1ccc2nonc2c1

system: not listed separately; assay: Tmax in Sprague-Dawley rat at 2 mg/kg, iv measured upto 24 hrs by LC-MS analysis; format: ADME, organism-based; settings: in vivo
Procedure, shortened: (§4)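 Male Sprague-Dawley rats or C57BL/6 mice fasted 12 h before dosing, given oral (po) or intravenous (iv) doses. Plasma levels measured by LC-MS. Parameters reported as mean ± SEM, n = 3.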

Tmax | SMILES
4.8 min | O=C(O)[C@@H](CO)NCc1cc(Cl)c(OCc2cccc(-c3ccccc3)c2Br)cc1OCc1ccc2nonc2c1

system: not listed separately; assay: Cmax in Sprague-Dawley rat at 2 mg/kg, iv measured upto 24 hrs by LC-MS analysis; format: ADME, organism-based; parameters: route intravenous, dose 2 mg/kg, time <=24; settings: in vivo; procedure, shortened: as §3

Cmax | SMILES
2090 ng/mL | O=C(O)[C@@H](CO)NCc1cc(Cl)c(OCc2cccc(-c3ccccc3)c2Br)cc1OCc1ccc2nonc2c1

system: not listed separately; assay: AUC (0 to t) in Sprague-Dawley rat at 2 mg/kg, iv measured upto 24 hrs by LC-MS analysis; format: ADME, organism-based; parameters: route intravenous, dose 2 mg/kg, time <=24; settings: in vivo; procedure, shortened: as §3

AUC(0-t) at 24 h | SMILES
860 ng·h/mL | O=C(O)[C@@H](CO)NCc1cc(Cl)c(OCc2cccc(-c3ccccc3)c2Br)cc1OCc1ccc2nonc2c1

system: not listed separately; assay: Clearance in Sprague-Dawley rat at 2 mg/kg, iv measured upto 24 hrs by LC-MS analysis; format: ADME, organism-based; settings: in vivo; procedure, shortened: as §3

clearance | SMILES
39.6 mL/min/kg | O=C(O)[C@@H](CO)NCc1cc(Cl)c(OCc2cccc(-c3ccccc3)c2Br)cc1OCc1ccc2nonc2c1

system: not listed separately; assay: Half life in Sprague-Dawley rat at 10 mg/kg, po measured upto 24 hrs by LC-MS analysis; format: ADME, organism-based; settings: in vivo; procedure, shortened: as §3

half-life | SMILES
4.17 h | O=C(O)[C@@H](CO)NCc1cc(Cl)c(OCc2cccc(-c3ccccc3)c2Br)cc1OCc1ccc2nonc2c1

system: not listed separately; assay: Tmax in Sprague-Dawley rat at 10 mg/kg, po measured upto 24 hrs by LC-MS analysis; format: ADME, organism-based; settings: in vivo; procedure, shortened: as §4

Tmax | SMILES
2.33 h | O=C(O)[C@@H](CO)NCc1cc(Cl)c(OCc2cccc(-c3ccccc3)c2Br)cc1OCc1ccc2nonc2c1

system: not listed separately; assay: Cmax in Sprague-Dawley rat at 10 mg/kg, po measured upto 24 hrs by LC-MS analysis; format: ADME, organism-based; parameters: route oral, dose 10 mg/kg, time <=24; settings: in vivo; procedure, shortened: as §3

Cmax | SMILES
4.46 ng/mL | O=C(O)[C@@H](CO)NCc1cc(Cl)c(OCc2cccc(-c3ccccc3)c2Br)cc1OCc1ccc2nonc2c1

system: not listed separately; assay: AUC (0 to t) in Sprague-Dawley rat at 10 mg/kg, po measured upto 24 hrs by LC-MS analysis; format: ADME, organism-based; parameters: route oral, dose 10 mg/kg, time <=24; settings: in vivo; procedure, shortened: as §3

AUC(0-t) at 24 h | SMILES
15.2 ng·h/mL | O=C(O)[C@@H](CO)NCc1cc(Cl)c(OCc2cccc(-c3ccccc3)c2Br)cc1OCc1ccc2nonc2c1

system: not listed separately; assay: Oral bioavailability in Sprague-Dawley rat at 10 mg/kg measured upto 24 hrs by LC-MS analysis; format: ADME, organism-based; settings: in vivo; procedure, shortened: as §4

bioavailability | SMILES
0.35% | O=C(O)[C@@H](CO)NCc1cc(Cl)c(OCc2cccc(-c3ccccc3)c2Br)cc1OCc1ccc2nonc2c1

target: Voltage-gated inwardly rectifying potassium channel KCNH2 (Homo sapiens, UniProt Q12809); assay: Inhibition of human ERG; settings: not given
Sequence (Q12809 whole entry): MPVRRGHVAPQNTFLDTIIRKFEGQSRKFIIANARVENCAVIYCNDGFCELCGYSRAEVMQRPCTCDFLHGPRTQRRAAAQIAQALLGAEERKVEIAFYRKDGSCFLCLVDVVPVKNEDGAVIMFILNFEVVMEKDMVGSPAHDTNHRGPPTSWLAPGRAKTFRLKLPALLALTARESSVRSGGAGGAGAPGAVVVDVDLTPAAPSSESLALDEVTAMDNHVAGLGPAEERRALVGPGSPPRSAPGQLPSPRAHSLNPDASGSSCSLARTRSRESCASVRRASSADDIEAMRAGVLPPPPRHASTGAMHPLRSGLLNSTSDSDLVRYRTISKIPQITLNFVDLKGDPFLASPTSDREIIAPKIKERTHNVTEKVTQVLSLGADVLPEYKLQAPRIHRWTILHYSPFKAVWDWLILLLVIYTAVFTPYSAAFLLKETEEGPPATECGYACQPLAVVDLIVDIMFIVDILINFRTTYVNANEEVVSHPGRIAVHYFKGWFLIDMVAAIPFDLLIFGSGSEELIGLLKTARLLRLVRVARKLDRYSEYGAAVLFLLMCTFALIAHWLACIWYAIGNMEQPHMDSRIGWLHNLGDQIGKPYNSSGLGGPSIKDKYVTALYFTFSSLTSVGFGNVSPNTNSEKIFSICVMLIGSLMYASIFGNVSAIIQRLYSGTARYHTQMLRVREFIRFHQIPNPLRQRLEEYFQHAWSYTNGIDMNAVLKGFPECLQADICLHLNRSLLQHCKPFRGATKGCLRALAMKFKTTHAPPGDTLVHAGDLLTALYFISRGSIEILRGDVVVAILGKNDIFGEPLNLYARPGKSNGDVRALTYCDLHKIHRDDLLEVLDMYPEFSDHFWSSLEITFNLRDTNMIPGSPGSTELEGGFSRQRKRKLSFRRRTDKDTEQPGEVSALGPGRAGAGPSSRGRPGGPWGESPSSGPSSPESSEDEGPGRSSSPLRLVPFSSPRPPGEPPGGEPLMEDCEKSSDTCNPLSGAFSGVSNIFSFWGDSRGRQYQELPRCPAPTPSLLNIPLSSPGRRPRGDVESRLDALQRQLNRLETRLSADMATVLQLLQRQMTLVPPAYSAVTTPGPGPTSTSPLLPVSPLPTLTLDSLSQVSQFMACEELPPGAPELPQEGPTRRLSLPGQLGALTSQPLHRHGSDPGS

SMILES | IC50
O=C(O)[C@@H](CO)NCc1cc(Cl)c(OCc2cccc(-c3ccccc3)c2Br)cc1OCc1ccc2nonc2c1 | > 30000 nM

target: Programmed cell death protein 1/Programmed cell death 1 ligand 1 (Homo sapiens) (UniProt Q15116+Q9NZQ7); settings: Jurkat, time 6.0 hrs

SMILES | RLU
O=C(O)[C@@H](CO)NCc1cc(Cl)c(OCc2cccc(-c3ccccc3)c2Br)cc1OCc1ccc2nonc2c1 | 1.81
